Only a selection was taken, and hits are over-represented in it overall.
Lmaj promast: Leishmania major promastigote growth inhibition, primary screen; 200,000 compounds, 9% hits; inhibition, % at 10 µM; Leishmania major promastigotes, resazurin fluorescence viability; AID 1063, 2008; in the data active means inhibition above about 50%;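 further: promastigotes grown with compound for 44 hours at 28 °C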
CHOP inh: inhibitors of CHOP promoter induction, primary screen, cell-based, unfolded protein response, luciferase reporter | 220,000 compounds, 3.8% hits | inhibition, % at 10 µM | CHO-K1 CHOP-promoter luciferase, tunicamycin-induced, 15-18 h;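 active means compounds that reduced the stress-induced luciferase reporter signal by more than about 70% of percent inhibition, limit read from the data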;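 further: 0% = tunicamycin plus vehicle and 100% = wells without tunicamycin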
Dynein transport: inhibitors of GR-EGFP nuclear translocation, primary screen, dynein cargo transport inhibitor project, imaging, high-content, 3617.4 mouse cells; z-score, hits read low; 220,000 compounds, 0.47% hits; test concentration mostly 20 µM; stimulated with dexamethasone, 1 µM; hits give low values;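 active means plate z-score of nuclear minus cytoplasmic receptor signal below a set negative limit, without overly bright fluorescence or cell loss, cut at about -3.5 in these data, passing the limit was not always enough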;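 further: z-score of nuclear minus cytoplasmic ring GR-EGFP intensity difference per well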
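Also added – dexamethasone, 1.0 µM final · Buffer or medium – tet-free, stripped-serum medium · Schedule – induction 48 h, compound 1 h, agonist 30 min · Detection – formaldehyde fixation, Hoechst nuclear stain, 10x automated fluorescence imaging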
UPR CHOP act: activators of apoptotic CHOP UPR arm, primary screen, cell-based, CHO-CHOP luciferase reporter, luminescence, uHTS. UPR activation; percent of tunicamycin response over DMSO baseline. activation, % at 10 µM. 330,000 compounds, 0.34% hits. AID 449763, 2010;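 active means at 10 µM dose, activation of 40% or more, normalized to positive control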;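 further: 100% = tunicamycin at 10 µg/mL and 0% = DMSO alone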
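assay system = CHO CHOP reporter cells | amount = 500 CHO-CHOP cells per well | buffer or medium = F12 with 10% FBS | incubation = 16-18 h cell attachment, then 6 h compound exposure, 37 °C | detection = luminescence read with Steady-Glo | read-out = percent activation relative to tunicamycin control | controls = tunicamycin high control, DMSO low control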
UPR XBP1 act: activators of adaptive XBP1 UPR arm, primary screen, cell-based, CHO-XBP1 luciferase reporter, luminescence, uHTS; 330,000 compounds, 0.33% hits; AID 463104, 2010; activation, % at 20 µM; IRE1-XBP1 UPR activation; percent of tunicamycin response, DMSO as zero;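 active means versus positive control, 20 µM dose yields 30% or more activation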;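 further: 100% = tunicamycin at 10 µg/mL and 0% = DMSO only wells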
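Assay system: IRE1-XBP1 luciferase reporter CHO line. Input: 1000 cells/well. Buffer or medium: F12 with 10% serum. Doses: 20 µM, 1% DMSO. Times: overnight seeding at 37 °C, 6 h compound treatment at 37 °C. Technique: Steady-Glo luciferase glow luminescence, 10 min after reagent addition.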
T cruzi inh: inhibitors of intracellular T. cruzi growth, primary screen, luminescence, NIH3T3 host cells. T. cruzi beta-gal in NIH3T3, 90 h. inhibition, % (test concentration not listed). 300,000 compounds, 1.4% hits. AID 1885, 2009;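 active means mean inhibition across valid replicates above about 55%, limit read from the data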;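 further: signal also drops with host cell toxicity which is not excluded here; 0% = plate median of DMSO wells and 100% = zero luminescence signal; higher percent means less beta-gal luminescence so fewer parasites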
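System: mouse NIH/3T3 fibroblasts infected with β-gal-expressing T. cruzi Tulahuen C4 / Input: NIH/3T3 cells, 5,000 per well / Buffer or medium: Low-serum DMEM with 2% FBS / Probe or stimulus: 5000 reporter trypomastigotes per well / Schedule: ≥90 h infection period, 3 h prior cell attachment / Measured by: GalScreen luminescence, 60 min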
An asterisk follows results filed as active.

How did Cc1[nH]n(-c2ccccc2)c(=O)c1C=Nc1cccc2cccnc12 do in these assays?
Lmaj promast: 64*; CHOP inh: -28; Dynein transport: -1.1; UPR CHOP act: 15; UPR XBP1 act: 5; T cruzi inh: 7

Results for CCOc1ccccc1NC(=O)CSc1nnc(CNC(=O)c2cccs2)o1 ?
UPR CHOP act: 0; UPR XBP1 act: -3; T cruzi inh: inconclusive

How did CCCCCn1c(N2CCC(Cc3ccccc3)CC2)nc2c1c(=O)[nH]c(=O)n2C do in these assays?
Lmaj promast: 99*; Dynein transport: -0.61; UPR CHOP act: 1; UPR XBP1 act: 18; T cruzi inh: 57*

What do the screens show for `COc1ccc(NC(=S)N(CCCN2CCOCC2)Cc2cn(C)c3ccccc23)cc1`?
Lmaj promast: 14; CHOP inh: 9; Dynein transport: -0.48; UPR CHOP act: 1; UPR XBP1 act: -1; T cruzi inh: -28

Results for CCOc1ccccc1-c1nc(C(N)=O)c2[nH]c(=O)n(-c3cccc(C)c3)c2n1 ?
Lmaj promast: 64*; CHOP inh: -2; Dynein transport: 1.7; UPR CHOP act: 1; UPR XBP1 act: -1; T cruzi inh: -12

Results for CC(C(=O)N(C1CC1)C1(C(=O)Nc2ccccc2)CCCC1)N1C(=O)c2ccccc2C1=O (stereo not drawn) ?
Lmaj promast: 43; CHOP inh: 74*; Dynein transport: 2.1; UPR CHOP act: -2; UPR XBP1 act: -4; T cruzi inh: 7

What do the screens show for `Cc1nc(C(=O)NC2CCCCC2)sc1C1(C)CC(c2cccnc2)=NO1` (stereo not drawn)?
UPR CHOP act: 0; UPR XBP1 act: -4; T cruzi inh: 61*

How did CC(C)n1nc(C(=O)Nc2ccccc2N2CCOCC2)c2ccccc2c1=O do in these assays?
Lmaj promast: 87*; CHOP inh: 25; Dynein transport: 2.3; UPR CHOP act: -1; UPR XBP1 act: 13; T cruzi inh: 22

What do the screens show for `Cn1c(=O)c(C(=O)CN2CCCCCC2)c(N)n(Cc2ccccc2)c1=O`?
Lmaj promast: 13; CHOP inh: 13; Dynein transport: 0.79; UPR CHOP act: -1; UPR XBP1 act: -2; T cruzi inh: 8

Results for CSc1ccc(CN2CCC(CO)(Cc3ccc(Cl)cc3)CC2)cc1 ?
Lmaj promast: 87*; CHOP inh: 14; Dynein transport: 0.38; UPR CHOP act: 0; UPR XBP1 act: -1; T cruzi inh: 34

How did CCC(C(=O)Nc1ccc(OC)c(Cl)c1)c1ccccc1 (stereo not drawn) do in these assays?
Lmaj promast: 53*; CHOP inh: 14; Dynein transport: -1.1; UPR CHOP act: 1; UPR XBP1 act: -2; T cruzi inh: 16

Results for O=C(Nc1nnc(Cc2ccc(F)cc2)s1)Nc1ccccc1F ?
UPR CHOP act: 2; UPR XBP1 act: -5; T cruzi inh: -8

What do the screens show for `N#CC(c1cccc(C(F)(F)F)c1)(c1ncc(C(F)(F)F)cc1Cl)N1CCOCC1` (stereo not drawn)?
Lmaj promast: 96*; CHOP inh: 64; Dynein transport: 0.36; UPR CHOP act: 0; UPR XBP1 act: -1; T cruzi inh: 6

Results for CN1CCC(NC(=O)Nc2cccc(C(F)(F)F)c2)CC1 ?
Lmaj promast: 2; CHOP inh: -4; Dynein transport: -0.42; UPR CHOP act: 0; UPR XBP1 act: -2

Results for CCOC(=O)CNC(=O)Cn1cnc2c(oc3ccccc32)c1=O ?
UPR CHOP act: 3; UPR XBP1 act: 3; T cruzi inh: -11

How did O=C1C=C(NCc2ccccc2)CCC1 do in these assays?
Lmaj promast: -6; CHOP inh: -1; Dynein transport: -0.22; UPR CHOP act: -1; UPR XBP1 act: -1; T cruzi inh: -3

What do the screens show for `COC(=O)c1ccc(C(=O)NC(=S)Nc2ccc3nc(SC)sc3c2)cc1`?
Lmaj promast: -7; CHOP inh: 72*; Dynein transport: 0.61; UPR CHOP act: 17; UPR XBP1 act: 29; T cruzi inh: -8

Results for Cc1ccc(CSCC(=O)N(C)CC(=O)Nc2ccccc2C(F)(F)F)cc1 ?
UPR CHOP act: 0; UPR XBP1 act: -3; T cruzi inh: -15

How did N#Cc1c(NC(=O)CSc2nnc(-c3ccco3)n2-c2ccccc2)sc2c1CCC2 do in these assays?
Lmaj promast: -3; CHOP inh: 11; Dynein transport: -0.67; UPR CHOP act: -1; UPR XBP1 act: -3; T cruzi inh: 8

How did COc1ccc(NC(=O)CSCC(=O)N2CCN(C(=O)c3ccco3)CC2)cc1 do in these assays?
UPR CHOP act: 1; UPR XBP1 act: 0

What do the screens show for `O=C(CN1CCN(S(=O)(=O)c2ccc(F)c(Cl)c2)CC1)N1CCNC1=O`?
UPR CHOP act: -1; UPR XBP1 act: -1

Results for CC(C)(C)c1csc(NC(=O)c2cccs2)n1 ?
Lmaj promast: 32; CHOP inh: 71*; Dynein transport: 0.27; UPR CHOP act: 5; UPR XBP1 act: 4; T cruzi inh: 8

How did O=S(=O)(c1ccc2ccccc2c1)N1CCN(C(=S)Nc2ccc(F)c(Cl)c2)CC1 do in these assays?
Lmaj promast: 90*; CHOP inh: 18; Dynein transport: 0.14; UPR CHOP act: 3; UPR XBP1 act: -2; T cruzi inh: -5

What do the screens show for `COC(=O)c1ccc(CNC(=O)c2ccc(COc3ccccc3)cc2)cc1`?
Lmaj promast: 69*; CHOP inh: 24; Dynein transport: 0.23; UPR CHOP act: -1; UPR XBP1 act: -1; T cruzi inh: -27

How did CCN(c1ccccc1)S(=O)(=O)c1ccc(C(=O)OC(C)C(=O)NCCC2=CCCCC2)cc1 (stereo not drawn) do in these assays?
Lmaj promast: 96*; CHOP inh: 33; Dynein transport: -0.049; UPR CHOP act: -1; UPR XBP1 act: -4; T cruzi inh: -11

Results for CCOC(=O)c1c(NC(=S)Nc2ccccc2)sc2c1CCN(CC)C2 ?
Lmaj promast: 98*; CHOP inh: -21; Dynein transport: -0.47; UPR CHOP act: 1; UPR XBP1 act: -3; T cruzi inh: 1
